Values after ≈ are worked out from the molar mass of the structure shown. Active and inactive are the calls of the source. The rule behind the calls is not given here.
How the values were obtained:
[1] = system: L1210; experiment: Tested for cytotoxicity against murine L1210 cells in vitro; weak cytotoxicity; assay type: functional, cell-based; details: Mus musculus
[2] = system: Vero; experiment: Dose to inhibit plaque formation in vero cells infected with herpes simplex virus type-1 (HSV-1,strainJLJ) was determined relative to acyclovir; value ranges from 0.1-1.0 ug/mL; assay type: functional; details: Chlorocebus sabaeus, read-out: ID50 (the source's name)
[3] = species: Mus musculus; experiment: Percent survival of L1210 cells in suspension was determined after a dose of 10 ug/mL in mouse; assay type: functional
Method in brief: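 L1210 suspension cultures in Fischer's medium with 10% heat-inactivated horse serum, 37 °C, 5% CO2. Compound was added from ethanol, water or ethanol/water at final 50, 10 or 1 μg/mL. Cells were counted by Coulter counter after 48 h. % survival = (T48−T0)/(C48−C0)×100 versus untreated controls, given as mean ± SD (n = 3).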

[4] = system: P388; experiment: In vivo cytotoxicity was determined against P388 mouse leukemia cells expressed as % treated/control; assay type: functional
Method in brief: (§1)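 B6D2F1 mice, six per group, were implanted ip with 10⁶ P388 leukemia cells in 0.2 mL saline on day 0. Compound in saline/ethanol (6:1) was given ip at 20 mg/kg on days 1–5. Mice were followed until death. Mean survival time was compared with saline-treated controls and expressed as % T/C.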

[5] = Inhibition constant was determined for the facilitated transport of [[…]]-thymidine by murine erythrocyte NBMPR-sensitive nucleoside transporter.; assay type: functional, Mus musculus
Method in brief: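 Murine erythrocytes; facilitated uptake of [3H]thymidine through the NBMPR-sensitive nucleoside transporter. Extracellular [3H]thymidine sampled at various times after exposure and counted by liquid scintillation. Ki taken as the inhibition constant for this transport. Values are generally the mean of two determinations (range), with some n = 1 and the 2'-deoxyuridine reference n = 3.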

[6] = system: Vero; experiment: Dose to inhibit plaque formation in vero cells infected with herpes simplex virus type-1 (HSV-1,strainJLJ) was determined; assay type: functional; details: Chlorocebus sabaeus, read-out: ID50 (the source's name)
Method in brief: (§2)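 HSV-1 plaque-reduction assay in Vero cell monolayers. After 1-h virus adsorption at 37 °C, cells were overlaid with 1% agarose in E-MEM with 2% FBS containing the compound at 0.1, 1.0 and 10 μg/mL. Neutral red staining followed 4 days at 37 °C in 5% CO2, then plaques were counted. ID50 is the concentration cutting plaque number by 50%. The experiment was run once.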

[7] = system: L1210; experiment: In vitro cytotoxicity was determined against L1210 leukemia cell from mouse.; assay type: functional; details: read-out: ED50 (the source's name)
Method in brief: (§3)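 Mouse L1210 cells were grown in suspension in Fischer's medium with 10% heat-inactivated horse serum at 37 °C, 5% CO2, seeded at 10⁵ cells/mL. Compound was added from ethanol, water or ethanol/water at final 50, 25, 10, 5.0, 2.5 and 1 μg/mL. Cells were counted by Coulter counter at 48 h, in triplicate. % survival = (T48−T0)/(C48−C0)×100; ED50 is the 50% survival reduction.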

[8] = system: L1210; experiment: In vitro cytotoxicity was determined against L1210 leukemia cells from mouse; assay type: functional; details: read-out: ED50 (the source's name); method in brief: as §3
[9] = system: Human alphaherpesvirus 1; experiment: Tested for in vitro anti-HSV-1 activity; active; assay type: functional, organism-based
[10] = system: P388; experiment: In vivo cytotoxicity was determined against P388 mouse leukemia cells, (% treated / control) at 20 mg/kg (ip) administration; assay type: functional; method in brief: as §1
[11] = system: Vero; experiment: Dose to inhibit plaque formation in vero cells infected with herpes simplex virus type 1 (HSV-1,strainJLJ) was determined; assay type: functional; details: Chlorocebus sabaeus, read-out: ID50 (the source's name); method in brief: as §2

Compound	Survival [3]	Ki [5]	IC50 [6]	further results
O=c1[nH]c(=O)n([C@H]2C[C@H](O)[C@@H](CO)O2)cc1C(O)CBr (some centres not stated)				Cyotoxicity [1]: weak cytotoxicity; IC50 [2]: 1 µg/mL (≈ 2.85 µM)
COCC(O)c1cn([C@H]2C[C@H](O)[C@@H](CO)O2)c(=O)[nH]c1=O (some centres not stated)	37%	610 µM	> 10 µg/mL	T/C [4]: 103%; EC50 [7]: 12 µg/mL (≈ 39.7 µM)
C=Cc1cn([C@@H]2O[C@H](CO)[C@@H](O)[C@H]2F)c(=O)[nH]c1=O	87%		0.1 µg/mL (≈ 0.367 µM)	
COC(CI)c1cn(C2O[C@H](CO)[C@@H](O)[C@H]2O)c(=O)[nH]c1=O (some centres not stated)	108%		> 100 µg/mL	
O=c1[nH]c(=O)n([C@H]2C[C@H](O)[C@@H](CO)O2)cc1C(O)CCl (some centres not stated)				Cyotoxicity [1]: weak cytotoxicity; IC50 [2]: 1 µg/mL (≈ 3.26 µM)
N[C@@H](Cc1ccc(N(CCCl)CCCl)cc1)C(=O)O [MELPHALAN]				EC50 [8]: 0.15 µg/mL (≈ 0.491 µM)
COC(CBr)c1cn([C@H]2C[C@H](O)[C@@H](CO)O2)c(=O)[nH]c1=O (some centres not stated)				Cyotoxicity [1]: weak cytotoxicity; IC50 [2]: 1 µg/mL (≈ 2.74 µM)
O=c1[nH]c(=O)n([C@H]2C[C@H](O)[C@@H](CO)O2)cc1CCCl				Activity [9]: Active
O=c1[nH]cc(F)c(=O)[nH]1 [FLUOROURACIL]				T/C [10]: >135%
O=c1[nH]c(=O)n(C2CC(O)C(CO)O2)cc1C(O)C(I)I (configuration not stated)	2%	220 µM	> 10 µg/mL	T/C [4]: 112%; EC50 [7]: 0.77 µg/mL (≈ 1.47 µM)
O=c1ccn([C@H]2C[C@H](O)[C@@H](CO)O2)c(=O)[nH]1 [DEOXYURIDINE]		125 µM		
O=c1[nH]c(=O)n([C@H]2C[C@H](O)[C@@H](CO)O2)cc1/C=C/Br				Activity [9]: Active
O=c1[nH]c(=O)n(C2O[C@H](CO)[C@@H](O)[C@H]2O)cc1C(O)CI (some centres not stated)	87%		> 100 µg/mL	
Nc1nc2c(ncn2COCCO)c(=O)[nH]1 [ACYCLOVIR]				IC50 [11]: 0.01 µg/mL (≈ 0.0444 µM)
COC(CI)c1cn([C@H]2C[C@H](O)[C@@H](CO)O2)c(=O)[nH]c1=O (some centres not stated)	42%	35 µM	0.1 µg/mL (≈ 0.243 µM)	T/C [4]: 114%; EC50 [7]: 6 µg/mL (≈ 14.6 µM)
O=c1[nH]c(=O)n([C@H]2C[C@H](O)[C@@H](CO)O2)cc1C(O)CI (some centres not stated)	52%	155 µM	> 10 µg/mL	T/C [4]: 98%; EC50 [7]: 10.5 µg/mL (≈ 26.4 µM)
O=c1nc2c(cn1[C@H]1C[C@H](O)[C@@H](CO)O1)C(O)CO2 (some centres not stated)	103%	8000 µM	> 100 µg/mL	
O=c1[nH]c(=O)n([C@H]2C[C@H](O)[C@@H](CO)O2)cc1/C=C/I		25 µM	< 0.1 µg/mL	
COC(CI)c1cn([C@@H]2O[C@H](CO)[C@@H](O)[C@H]2F)c(=O)[nH]c1=O (some centres not stated)	97%		> 100 µg/mL	
O=c1[nH]c(=O)n([C@@H]2O[C@H](CO)[C@@H](O)[C@H]2F)cc1C(O)CI (some centres not stated)	93%		> 100 µg/mL	

— ChEMBL document CHEMBL1124828, “Synthesis and antiviral and cytotoxic activity of iodohydrin and iodomethoxy derivatives of 5-vinyl-2'-deoxyuridines, 2'-fluoro-2'-deoxyuridine, and uridine” (J Med Chem, 1990)
